Data on 39 compounds can be found in the M2OR odorant receptor database.

Conditions in all cases: stereoisomer not certain
The target in one assay is T1, OR2L13 (Homo sapiens) (UniProt Q8N349).
T1 sequence (whole entry): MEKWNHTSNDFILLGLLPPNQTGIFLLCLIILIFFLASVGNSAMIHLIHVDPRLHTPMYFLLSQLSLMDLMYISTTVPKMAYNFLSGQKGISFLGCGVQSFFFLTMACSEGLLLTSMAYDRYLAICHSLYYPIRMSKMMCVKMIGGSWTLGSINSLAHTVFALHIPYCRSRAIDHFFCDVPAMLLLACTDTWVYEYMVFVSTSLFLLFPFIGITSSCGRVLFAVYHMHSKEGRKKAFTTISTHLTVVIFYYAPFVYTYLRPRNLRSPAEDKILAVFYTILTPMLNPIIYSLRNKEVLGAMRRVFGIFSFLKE
The gist of the method: (§1)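 Assay methods differ from source to source, frequently being transient luciferase assays in mammalian cell lines. For each receptor–molecule pair, the label responsive (active) applies when the original authors judged the measured signal statistically different from baseline, and non-responsive (inactive) applies otherwise.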

A further assay has as its target T2, OR2L2 (Homo sapiens) (UniProt Q8NH16).
T2 sequence (whole entry): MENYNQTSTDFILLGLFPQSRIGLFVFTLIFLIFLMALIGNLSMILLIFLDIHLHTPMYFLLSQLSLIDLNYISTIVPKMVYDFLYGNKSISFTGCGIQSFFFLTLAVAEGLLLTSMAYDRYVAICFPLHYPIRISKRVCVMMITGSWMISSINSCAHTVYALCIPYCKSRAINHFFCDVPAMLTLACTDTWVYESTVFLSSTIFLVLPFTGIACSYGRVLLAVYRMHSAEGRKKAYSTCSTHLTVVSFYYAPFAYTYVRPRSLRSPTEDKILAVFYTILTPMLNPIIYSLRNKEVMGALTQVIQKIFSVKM
In a few lines:
as §1

In a further assay the target is T3, OR2L3 (Homo sapiens) (UniProt Q8NG85).
T3 sequence (whole entry): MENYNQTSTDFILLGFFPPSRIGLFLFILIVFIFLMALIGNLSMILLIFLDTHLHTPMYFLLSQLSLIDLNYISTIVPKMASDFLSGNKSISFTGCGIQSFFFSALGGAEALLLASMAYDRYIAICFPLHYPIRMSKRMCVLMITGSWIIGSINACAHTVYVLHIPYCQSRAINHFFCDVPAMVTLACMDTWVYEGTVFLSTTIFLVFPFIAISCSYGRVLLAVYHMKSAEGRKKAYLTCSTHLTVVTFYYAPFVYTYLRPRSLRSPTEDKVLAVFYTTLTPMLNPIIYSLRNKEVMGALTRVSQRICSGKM
The gist of the method:
as §1

The next assay concerns the target T4, OR2L5 (Homo sapiens) (UniProt Q8NG80).
T4 sequence (whole entry): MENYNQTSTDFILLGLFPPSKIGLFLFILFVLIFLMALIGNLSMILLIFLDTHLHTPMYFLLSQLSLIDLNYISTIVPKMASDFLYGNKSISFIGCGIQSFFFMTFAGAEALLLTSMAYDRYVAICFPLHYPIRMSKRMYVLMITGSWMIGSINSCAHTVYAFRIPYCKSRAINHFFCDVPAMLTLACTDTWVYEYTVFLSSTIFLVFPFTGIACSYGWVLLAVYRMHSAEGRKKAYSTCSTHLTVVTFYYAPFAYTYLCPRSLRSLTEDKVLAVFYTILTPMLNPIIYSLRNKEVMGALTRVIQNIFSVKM
The gist of the method:
as §1

The next assay addresses T5, OR2L8 (Homo sapiens) (UniProt Q8NGY9).
T5 sequence (whole entry): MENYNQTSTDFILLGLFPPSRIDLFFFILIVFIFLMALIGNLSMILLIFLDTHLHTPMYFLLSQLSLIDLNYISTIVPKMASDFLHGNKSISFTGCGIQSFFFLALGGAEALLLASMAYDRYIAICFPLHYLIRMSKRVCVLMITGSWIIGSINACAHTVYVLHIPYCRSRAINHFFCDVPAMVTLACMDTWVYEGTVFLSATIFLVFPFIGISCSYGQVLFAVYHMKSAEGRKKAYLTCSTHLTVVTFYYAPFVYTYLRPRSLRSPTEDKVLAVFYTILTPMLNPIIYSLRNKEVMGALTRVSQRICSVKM
In a few lines: as §1

For a further assay, the target named is T6, OR2M2 (Homo sapiens) (UniProt Q96R28).
T6 sequence (whole entry): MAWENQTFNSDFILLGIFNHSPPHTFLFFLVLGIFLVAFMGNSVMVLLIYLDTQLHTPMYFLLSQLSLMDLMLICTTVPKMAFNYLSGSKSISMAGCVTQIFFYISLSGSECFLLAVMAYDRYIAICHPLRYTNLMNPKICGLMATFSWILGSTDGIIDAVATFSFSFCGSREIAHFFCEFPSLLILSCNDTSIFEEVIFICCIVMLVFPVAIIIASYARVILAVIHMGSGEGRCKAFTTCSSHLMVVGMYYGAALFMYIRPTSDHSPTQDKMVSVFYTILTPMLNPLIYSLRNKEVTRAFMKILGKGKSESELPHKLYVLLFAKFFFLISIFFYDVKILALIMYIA
In a few lines:
as §1

The target of another assay is T7, OR2M3 (Homo sapiens) (UniProt Q8NG83).
T7 sequence (whole entry): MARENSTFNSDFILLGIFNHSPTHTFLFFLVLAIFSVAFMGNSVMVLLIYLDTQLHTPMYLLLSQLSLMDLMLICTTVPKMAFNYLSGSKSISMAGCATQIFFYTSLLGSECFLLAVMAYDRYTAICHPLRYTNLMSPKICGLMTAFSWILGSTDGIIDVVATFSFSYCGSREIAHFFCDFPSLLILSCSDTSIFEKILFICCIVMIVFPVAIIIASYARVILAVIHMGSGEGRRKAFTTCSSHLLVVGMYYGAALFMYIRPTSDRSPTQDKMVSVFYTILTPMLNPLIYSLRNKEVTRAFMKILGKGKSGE
The gist of the method:
as §1

On to `CC1=NC(C)C(C)S1` (stereo not drawn), for which the “odorant receptor agonist call” value with OR2L13 (Homo sapiens), with OR2L2 (Homo sapiens), with OR2L3 (Homo sapiens), with OR2L5 (Homo sapiens), with OR2L8 (Homo sapiens) and with OR2M2 (Homo sapiens) was “inactive” each time. For the same compound, the “odorant receptor agonist call” value with OR2M3 (Homo sapiens) was “inactive”.

For `CCCCCC(=O)C(C)C(C)=O` (stereo not drawn), the “odorant receptor agonist call” value with OR2L13 (Homo sapiens), in the assay with OR2L2 (Homo sapiens), with OR2L3 (Homo sapiens), with OR2L5 (Homo sapiens), with OR2L8 (Homo sapiens) and with OR2M2 (Homo sapiens) was “inactive” each time. Besides, the “odorant receptor agonist call” value in the assay with OR2M3 (Homo sapiens) is “inactive”.

Regarding `CCCCCCCCCCCCCC(=O)O`, the “odorant receptor agonist call” value in the assay with OR2L13 (Homo sapiens) is “inactive”.

As to `CCCCCCCCCCCCCCCCCC(=O)[O-].[H+]`, the “odorant receptor agonist call” value with OR2L13 (Homo sapiens) was “inactive”.

For `Cc1ccc(C(C)C)cc1`, in the assay with OR2L13 (Homo sapiens), the “odorant receptor agonist call” value was “inactive”.

Take `CCCC(=O)CC`: the “odorant receptor agonist call” value with OR2L13 (Homo sapiens) is “inactive”.

For `Cc1cnc(C)cn1`, the “odorant receptor agonist call” value in the assay with OR2L13 (Homo sapiens) is “inactive”.

Turning to `CCCCCCC=CCCC=O`, the “odorant receptor agonist call” value with OR2L13 (Homo sapiens), with OR2L2 (Homo sapiens), with OR2L3 (Homo sapiens), with OR2L5 (Homo sapiens), with OR2L8 (Homo sapiens) and with OR2M2 (Homo sapiens) was “inactive” in each case. Besides, the “odorant receptor agonist call” value in the assay with OR2M3 (Homo sapiens) was “inactive”.

Consider `Cc1cccc(C)c1C`, for which the “odorant receptor agonist call” value with OR2L13 (Homo sapiens) was “inactive”.

On to `CCCCCCCCCCCC(=O)OCC`, for which the “odorant receptor agonist call” value in the assay with OR2L13 (Homo sapiens) is “inactive”.

Take `CCC1OC(=O)C(O)=C1C` (stereo not drawn): the “odorant receptor agonist call” value with OR2L13 (Homo sapiens), with OR2L2 (Homo sapiens), with OR2L3 (Homo sapiens), with OR2L5 (Homo sapiens), with OR2L8 (Homo sapiens) and in the assay with OR2M2 (Homo sapiens) was “inactive” each time. The “odorant receptor agonist call” value with OR2M3 (Homo sapiens) is “inactive”.

Take `CC(C=O)Cc1ccc(C(C)(C)C)cc1` (stereo not drawn): in the assay with OR2L13 (Homo sapiens), the “odorant receptor agonist call” value was “inactive”.

Turning to `CCCCCCCCCCCC(=O)OC`, in the assay with OR2L13 (Homo sapiens), the “odorant receptor agonist call” value is “inactive”.

In the case of `CCCCCCC(=O)[O-].[H+]`, the “odorant receptor agonist call” value with OR2L13 (Homo sapiens) is “inactive”.

Take `CCCCC(=O)C(C)=O`: the “odorant receptor agonist call” value with OR2L13 (Homo sapiens) was “inactive”.

Take `CCCCCCCCCCCCCC(=O)OC`: the “odorant receptor agonist call” value in the assay with OR2L13 (Homo sapiens) is “inactive”.

Regarding `COc1ccc2[nH]cc(CCNC(C)=O)c2c1`, the “odorant receptor agonist call” value in the assay with OR2L13 (Homo sapiens) is “inactive”.

As to `CCCCCCCCCCCCCCCC(=O)[O-].[H+]`, the “odorant receptor agonist call” value with OR2L13 (Homo sapiens) is “inactive”.

With `CCCCCCCCCCCCCC(=O)OCC`, the “odorant receptor agonist call” value with OR2L13 (Homo sapiens) was “inactive”.

For the compound `CC(O)C(=O)[O-].[H+]` (stereo not drawn), the “odorant receptor agonist call” value with OR2L13 (Homo sapiens) was “inactive”.

On to `CCCCCCCCCCCCCCCC(=O)OC`, for which the “odorant receptor agonist call” value in the assay with OR2L13 (Homo sapiens) is “inactive”.

With `CCCCCCCCCC(=O)OC`, the “odorant receptor agonist call” value in the assay with OR2L13 (Homo sapiens) is “inactive”.

For the compound `CC1=C(O)C(=O)C(C)O1` (stereo not drawn), the “odorant receptor agonist call” value with OR2L13 (Homo sapiens), with OR2L2 (Homo sapiens), with OR2L3 (Homo sapiens), with OR2L5 (Homo sapiens), with OR2L8 (Homo sapiens) and with OR2M2 (Homo sapiens) was “inactive” in each case. In addition, the “odorant receptor agonist call” value with OR2M3 (Homo sapiens) is “inactive”.

With `CCCCCCCCCCCCCCC(=O)O`, the “odorant receptor agonist call” value with OR2L13 (Homo sapiens) was “inactive”.

Turning to `CCCCCCCCCCCCCCCCCC(=O)OCC`, the “odorant receptor agonist call” value with OR2L13 (Homo sapiens) was “inactive”.

For `CCCCCCCCO`, the “odorant receptor agonist call” value with OR2L13 (Homo sapiens) and with OR2L2 (Homo sapiens) was “inactive” in each case.

Turning to `CCCCCCCCCCCCCCCCCC(=O)OC`, in the assay with OR2L13 (Homo sapiens), the “odorant receptor agonist call” value was “inactive”.

Consider `CCCC(S)CCOC(C)=O` (stereo not drawn), for which the “odorant receptor agonist call” value with OR2L13 (Homo sapiens), in the assay with OR2L2 (Homo sapiens), with OR2L3 (Homo sapiens), in the assay with OR2L5 (Homo sapiens), with OR2L8 (Homo sapiens) and with OR2M2 (Homo sapiens) was “inactive” in each case. The “odorant receptor agonist call” value with OR2M3 (Homo sapiens) is “inactive”.

Turning to `CCCO`, in the assay with OR2L13 (Homo sapiens), the “odorant receptor agonist call” value is “inactive”.

Take `CCCCCCCCCCCCO`: the “odorant receptor agonist call” value with OR2L13 (Homo sapiens) is “active”.

For the compound `CCCCOCC(C)O` (stereo not drawn), the “odorant receptor agonist call” value in the assay with OR2L13 (Homo sapiens) is “inactive”.

Take `CCCCCCCCCCCCCCCC(=O)OCC`: in the assay with OR2L13 (Homo sapiens), the “odorant receptor agonist call” value is “inactive”.

On to `CCCCCCCCCCCC(=O)O`, for which, in the assay with OR2L13 (Homo sapiens), the “odorant receptor agonist call” value was “inactive”.

`CCCCCCCC(=O)OC`: in the assay with OR2L13 (Homo sapiens), the “odorant receptor agonist call” value was “inactive”.

Consider `CCC(O)CC`, for which the “odorant receptor agonist call” value with OR2L13 (Homo sapiens) was “inactive”.

As for `CC(C)=CCCC(C)=CCCC(C)=CCO`, the “odorant receptor agonist call” value with OR2L13 (Homo sapiens) was “inactive”.

As for `Cc1cnc(C)c(C)n1`, the “odorant receptor agonist call” value with OR2L13 (Homo sapiens), with OR2L2 (Homo sapiens), with OR2L3 (Homo sapiens), with OR2L5 (Homo sapiens), in the assay with OR2L8 (Homo sapiens) and with OR2M2 (Homo sapiens) was “inactive” in each case. The “odorant receptor agonist call” value in the assay with OR2M3 (Homo sapiens) was “inactive”.

Turning to `CC=CC(=O)C1=C(C)C=CCC1(C)C`, the “odorant receptor agonist call” value in the assay with OR2M3 (Homo sapiens) was “inactive”.

Take `CCC1OC(C)=C(O)C1=O` (stereo not drawn): the “odorant receptor agonist call” value with OR2L13 (Homo sapiens), with OR2L2 (Homo sapiens), with OR2L3 (Homo sapiens), with OR2L5 (Homo sapiens), with OR2L8 (Homo sapiens) and with OR2M2 (Homo sapiens) was “inactive” in each case. In addition, in the assay with OR2M3 (Homo sapiens), the “odorant receptor agonist call” value was “inactive”.
